Test results reported in the EternaBench riboswitch data.

System: MS2 coat protein
Assay: apparent Kd, MS2 coat protein; higher = weaker binding; RNA-MaP array; FMN 200 µM where present
Procedure, shortened: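 Apparent Kd: the median of filtered binding-curve fits from single clusters. Designs were transcribed on Illumina sequencing-chip clusters by stalled E. coli RNA polymerase and titrated with SNAP-549-labelled MS2 coat protein from 0.7 or 1.5 nM, doubling to 3 µM, in 100 mM Tris-HCl pH 7.5, 80 mM KCl, 4 mM MgCl2, BSA, DTT, yeast tRNA and Tween-20. Each series ran without and then with constant ligand, and green signal was normalised to red-channel RNA signal and control-cluster median Fmax.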

[1] = designed as: ON switch for flavin mononucleotide, no ligand
[2] = ligand present: flavin mononucleotide, designed as: ON switch for flavin mononucleotide
[3] = designed as: OFF switch for flavin mononucleotide, no ligand
[4] = ligand present: flavin mononucleotide, designed as: OFF switch for flavin mononucleotide

Sequence	apparent Kd [1] [nM]	apparent Kd [2] [nM]	apparent Kd [3] [nM]	apparent Kd [4] [nM]
CAGCGCUGUCGAGAGGAUAUGCGGUGAUGGACAUGAGGAUCACCCAUGUUAGCGACAGCAUCACGGCAGAAGGCUCUACCCGCUG	13.2	12.8		
CAGCGGGUCUUCAGGGUAAUGAACAUGAGGAUCACCCAUGUGCAGGAUAUGACGGAUCCGCACCGUCAGAAGGGCACUAAGUGA			26.7	32.5
CAGCUGAAUGUGAGGAUAUGUCUAGCCUCGGCUAGACAGAAGGCACAUGAGGAUCACCCAUGUCUCAACAGCUG			38.8	675
CAGCUGAAUGUGAGGAUAUUACGAGCUUCGGCUCGUGAGAAGGCACAUGAGGAUCACCCAUGUCUCAACAGCUG			38.5	540
CAGGUAGACUGAGGAUAUACAAAAGACCUAGUCUAUCUAGGUCAAAUCACAUGAGGAUCACCCAUGUAGAAGGCAGUCUGCCUG			16.8	27.3
CAGGUAGACUGAGGAUAUACAAUAAAGACCUAGUCUAUCUAGGUCUCUACAUGAGGAUCACCCAUGUAGAAGGCAGUCUGCCUG			16	18.3
CAGGUAGACUGAGGAUAUACAUGACUUAGUCUAUCUAGGUCUAAAAUCACAUGAGGAUCACCCAUGUAGAAGGCAGUCUGCCUG			17.6	24.2
CAGUAAUUCGAAGGAUAUGGUUACAUGAGGAUCACCCAUGUAUUUUUUGUGAUCUUAAAAUUGAUCCAGAAGGUCGAAUUACUG			177	373
CAGUACUGAGGAUAUACAUGAGGAUCACCCAUGUGUCUAAAGUAGGAUACUACUAUUAGUAGAAGGCAGUACUG			12.1	14.9
CAGUGCAAUGUAGGAUAUGCUCAGGAAUACUGAGCAGAAGGACAUGAGGAUCACCCAUGUACUAUGAAAGAUAAUAAAGCACUG			13.5	18.2
CAGUGCAAUGUAGGAUAUGCUCAGGAUAACUGAGCAGAAGGACAUGAGGAUCACCCAUGUCAAAUGAAAGAUAAUAAAGCACUG			14.3	17.8
CAUAUACAUGAGGAUCACCCAUGUGAGGAUAUGCUUUAUUAUUAUUAUUAUUAUUGUUGCAGAAGGUACAUUAC			24.2	20.6
CAUAUAGUAGUGAGGAUAUGCGAAUAUAUAAUUAAGUAGAAGGCACAUGAGGAUCACCCAUGUAUAUUGUAAAG			20.6	20.6
CAUAUGUGCGGAGGAUAUGGGUGAAUCGGAUCGACAUGAGGAUCACCCAUGUAGCUCUUUGGCAUCUAGAAGGCCGGAUGAACG	25.9	111		
CAUGUACGUGAGGAUAUGGUGGCGACGAGCCGGCUAGAAGGCACAACAUGAGGAUCACCCAUGUCUUGGAUCUA			114	374
CAUGUUAUACAGGAUAUCCGUAUGUAAUUCGUCGGAGAAGGGUAUACAUGAGGAUCACCCAUGUAUUCCUAGCU			16.1	20.8
CAUUAACAUGAGGAUCACCCAUGUGAGGAUAUGAUAUUACUAGGACGGCUGUGAUCAAUCAGAAGGCACAUCUU			25	30
CAUUAAUUCAUUAUAGUAAUUAUACAGGAUAUGUUACAUGAGGAUCACCCAUGUAUUCAUGGUAUACAGAAGGGUAAUACUAGA			12.6	13.9
CAUUAAUUGAUUAUUGUAUUUAUACAGGAUAUGUAACAUGAGGAUCACCCAUGUAUACAUGGGAAACAGAAGGGUAUUUAUAGA			31.9	25.6
CAUUAGCGAGGAUAUACAUGAGGAUCACCCAUGUGAUCCUAAGGCUGAUCAAGCCUAUGUAGAAGGCGCAAAUC			593	83.6
CAUUGCGGAGGAUAUAGGCCGUAAUACAUGAGGAUCACCCAUGUGCCGCUGUAUAAUUCCCUAGAAGGUUGCCAUC			15.4	15.7
CAUUGGUAAGGAUAUGCACCGAUCUCCGAAAGGAGAUCGGUGCAGAAGGUACAUGAGGAUCACCCAUGUUGAUG			27.1	63.9
CCACGUCCCAUUAACAUGAGGAUCACCCAUGUCAAAAGACAUGAGGAUAUGGUACCUAAUUGGUACCAGAAGGCAUGGACGUGG	691	114		
